Reference: ChEMBL document CHEMBL1126762, “Synthesis and anaerobic activity of novel 1-carba-1-dethiacephalosporins” (J Med Chem, 1993)
Values after ≈ are worked out from the molar mass of the structure shown.

Tested on: Eikenella corrodens
Assay: Antibacterial activity against anaerobic Bacteroides corrodens 1874
Format: functional
Settings: not given
How it was run: (§1)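 MIC by agar dilution following the NCCLS M11-A2 (2nd ed.) procedure for antimicrobial testing of anaerobic bacteria.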

| Structure (SMILES) | MIC [µg/mL] |
| --- | --- |
| CO/N=C(\C(=O)N[C@@H]1C(=O)N2C(C(=O)O)=C(Sc3ncc(C(F)(F)F)s3)CC[C@H]12)c1csc(N)n1 | 128 (≈ 233 µM) |

Tested on: Phocaeicola vulgatus
Assay: Antibacterial activity against anaerobic Bacteroides vulgatus 1211
Format: functional
Settings: not given
How it was run: as §1

| Structure (SMILES) | MIC [µg/mL] |
| --- | --- |
| CO/N=C(\C(=O)N[C@@H]1C(=O)N2C(C(=O)O)=C(Sc3ncc(C(F)(F)F)s3)CC[C@H]12)c1csc(N)n1 | 8 (≈ 14.6 µM) |

Tested on: Bacteroides thetaiotaomicron
Assay: Antibacterial activity against anaerobic Bacteroides thetaiotaomicron 1438
Format: functional
Settings: not given
How it was run: as §1

| Structure (SMILES) | MIC [µg/mL] |
| --- | --- |
| CO/N=C(\C(=O)N[C@@H]1C(=O)N2C(C(=O)O)=C(Sc3ncc(C(F)(F)F)s3)CC[C@H]12)c1csc(N)n1 | 4 (≈ 7.29 µM) |

Tested on: Prevotella melaninogenica
Assay: Antibacterial activity against anaerobic Bacteroides melaninogenicus 1856/28
Format: functional
Settings: not given
How it was run: as §1

| Structure (SMILES) | MIC [µg/mL] |
| --- | --- |
| CO/N=C(\C(=O)N[C@@H]1C(=O)N2C(C(=O)O)=C(Sc3ncc(C(F)(F)F)s3)CC[C@H]12)c1csc(N)n1 | 0.125 (≈ 0.228 µM) |

Tested on: Prevotella melaninogenica
Assay: Antibacterial activity against anaerobic Bacteroides melaninogenicus 2736
Format: functional
Settings: not given
How it was run: as §1

| Structure (SMILES) | MIC [µg/mL] |
| --- | --- |
| CO/N=C(\C(=O)N[C@@H]1C(=O)N2C(C(=O)O)=C(Sc3ncc(C(F)(F)F)s3)CC[C@H]12)c1csc(N)n1 | 32 (≈ 58.3 µM) |

Tested on: Bacteroides fragilis
Assay: Antibacterial activity against anaerobic Bacteroides fragilis 111
Format: functional
Settings: not given
How it was run: as §1

| Structure (SMILES) | MIC [µg/mL] |
| --- | --- |
| CO/N=C(\C(=O)N[C@@H]1C(=O)N2C(C(=O)O)=C(Sc3ncc(C(F)(F)F)s3)CC[C@H]12)c1csc(N)n1 | 128 (≈ 233 µM) |

Tested on: Bacteroides fragilis
Assay: Antibacterial activity against anaerobic Bacteroides fragilis 1877
Format: functional
Settings: not given
How it was run: as §1

| Structure (SMILES) | MIC [µg/mL] |
| --- | --- |
| CO/N=C(\C(=O)N[C@@H]1C(=O)N2C(C(=O)O)=C(Sc3ncc(C(F)(F)F)s3)CC[C@H]12)c1csc(N)n1 | 4 (≈ 7.29 µM) |

Tested on: Bacteroides fragilis
Assay: Antibacterial activity against anaerobic Bacteroides fragilis 1936B
Format: functional
Settings: not given
How it was run: as §1

| Structure (SMILES) | MIC [µg/mL] |
| --- | --- |
| CO/N=C(\C(=O)N[C@@H]1C(=O)N2C(C(=O)O)=C(Sc3ncc(C(F)(F)F)s3)CC[C@H]12)c1csc(N)n1 | 128 (≈ 233 µM) |

Tested on: Clostridioides difficile
Assay: Antibacterial activity against anaerobic Clostridium difficile 2994 strain
Format: functional
Settings: not given
How it was run: as §1

| Structure (SMILES) | MIC [µg/mL] |
| --- | --- |
| CO/N=C(\C(=O)N[C@@H]1C(=O)N2C(C(=O)O)=C(Sc3ncc(C(F)(F)F)s3)CC[C@H]12)c1csc(N)n1 | 0.06 (≈ 0.109 µM) |

Tested on: Clostridium perfringens
Assay: Antibacterial activity against anaerobic Clostridium perfringens 81
Format: functional
Settings: not given
How it was run: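 Agar dilution MIC following NCCLS document M11-A2 (Vol. 10, no. 15), the method for antimicrobial testing of anaerobic bacteria; value reported as minimum inhibitory concentration.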

| Structure (SMILES) | MIC [µg/mL] |
| --- | --- |
| CO/N=C(\C(=O)N[C@@H]1C(=O)N2C(C(=O)O)=C(Sc3ncc(C(F)(F)F)s3)CC[C@H]12)c1csc(N)n1 | 0.06 (≈ 0.109 µM) |

Tested on: Clostridium septicum
Assay: Antibacterial activity against anaerobic Clostridium septicum 1128
Format: functional
Settings: not given
How it was run: as §1

| Structure (SMILES) | MIC [µg/mL] |
| --- | --- |
| CO/N=C(\C(=O)N[C@@H]1C(=O)N2C(C(=O)O)=C(Sc3ncc(C(F)(F)F)s3)CC[C@H]12)c1csc(N)n1 | 0.5 (≈ 0.911 µM) |

Tested on: Escherichia coli
Assay: Antibacterial activity against aerobic Escherichia coli EC14
Format: functional
Settings: not given
How it was run: (§2)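 MIC by agar dilution following the NCCLS M7-A2 (2nd ed.) procedure for bacteria that grow aerobically.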

| Structure (SMILES) | MIC [µg/mL] |
| --- | --- |
| CO/N=C(\C(=O)N[C@@H]1C(=O)N2C(C(=O)O)=C(Sc3ncc(C(F)(F)F)s3)CC[C@H]12)c1csc(N)n1 | 0.25 (≈ 0.456 µM) |

Tested on: not listed separately
Assay: Antibacterial activity against anaerobic Eubacterium aerofaciens 1235
Format: functional
Settings: Collinsella aerofaciens
How it was run: as §1

| Structure (SMILES) | MIC [µg/mL] |
| --- | --- |
| CO/N=C(\C(=O)N[C@@H]1C(=O)N2C(C(=O)O)=C(Sc3ncc(C(F)(F)F)s3)CC[C@H]12)c1csc(N)n1 | 16 (≈ 29.2 µM) |

Tested on: Klebsiella aerogenes
Assay: Antibacterial activity against aerobic Enterobacter aerogenes C32
Format: functional
Settings: not given
How it was run: as §2

| Structure (SMILES) | MIC [µg/mL] |
| --- | --- |
| CO/N=C(\C(=O)N[C@@H]1C(=O)N2C(C(=O)O)=C(Sc3ncc(C(F)(F)F)s3)CC[C@H]12)c1csc(N)n1 | 0.5 (≈ 0.911 µM) |

Tested on: not listed separately
Assay: Antibacterial activity against anaerobic Fusobacterium symbiosum 1470
Format: functional, fusobacterium symbosium
Settings: not given
How it was run: as §1

| Structure (SMILES) | MIC [µg/mL] |
| --- | --- |
| CO/N=C(\C(=O)N[C@@H]1C(=O)N2C(C(=O)O)=C(Sc3ncc(C(F)(F)F)s3)CC[C@H]12)c1csc(N)n1 | 2 (≈ 3.65 µM) |

Tested on: Fusobacterium necrophorum
Assay: Antibacterial activity against anaerobic Fusobacterium necrophorum 6054A
Format: functional
Settings: not given
How it was run: as §1

| Structure (SMILES) | MIC [µg/mL] |
| --- | --- |
| CO/N=C(\C(=O)N[C@@H]1C(=O)N2C(C(=O)O)=C(Sc3ncc(C(F)(F)F)s3)CC[C@H]12)c1csc(N)n1 | 0.25 (≈ 0.456 µM) |

Tested on: Haemophilus influenzae
Assay: Antibacterial activity against aerobic Haemophilus influenzae RES 76
Format: functional
Settings: not given
How it was run: as §2

| Structure (SMILES) | MIC [µg/mL] |
| --- | --- |
| CO/N=C(\C(=O)N[C@@H]1C(=O)N2C(C(=O)O)=C(Sc3ncc(C(F)(F)F)s3)CC[C@H]12)c1csc(N)n1 | 0.06 (≈ 0.109 µM) |

Tested on: Klebsiella pneumoniae
Assay: Antibacterial activity against aerobic Klebsiella pneumoniae X26
Format: functional
Settings: not given
How it was run: as §2

| Structure (SMILES) | MIC [µg/mL] |
| --- | --- |
| CO/N=C(\C(=O)N[C@@H]1C(=O)N2C(C(=O)O)=C(Sc3ncc(C(F)(F)F)s3)CC[C@H]12)c1csc(N)n1 | 0.03 (≈ 0.0547 µM) |

Tested on: Peptostreptococcus anaerobius
Assay: Antibacterial activity against anaerobic Peptostreptococcus anaerobius 1451
Format: functional
Settings: not given
How it was run: as §1

| Structure (SMILES) | MIC [µg/mL] |
| --- | --- |
| CO/N=C(\C(=O)N[C@@H]1C(=O)N2C(C(=O)O)=C(Sc3ncc(C(F)(F)F)s3)CC[C@H]12)c1csc(N)n1 | 0.5 (≈ 0.911 µM) |

Tested on: not listed separately
Assay: Antibacterial activity against anaerobic Peptostreptococcus intermedius 1264
Format: functional
Settings: not given
How it was run: as §1

| Structure (SMILES) | MIC [µg/mL] |
| --- | --- |
| CO/N=C(\C(=O)N[C@@H]1C(=O)N2C(C(=O)O)=C(Sc3ncc(C(F)(F)F)s3)CC[C@H]12)c1csc(N)n1 | 0.015 (≈ 0.0273 µM) |

Tested on: Pseudomonas aeruginosa
Assay: Antibacterial activity against aerobic Pseudomonas aeruginosa X239 strain
Format: functional
Settings: not given
How it was run: as §2

| Structure (SMILES) | MIC [µg/mL] |
| --- | --- |
| CO/N=C(\C(=O)N[C@@H]1C(=O)N2C(C(=O)O)=C(Sc3ncc(C(F)(F)F)s3)CC[C@H]12)c1csc(N)n1 | 128 (≈ 233 µM) |

Tested on: not listed separately
Assay: Antibacterial activity against anaerobic Peptococcus asaccharolyticus 1302
Format: functional
Settings: Peptoniphilus asaccharolyticus
How it was run: as §1

| Structure (SMILES) | MIC [µg/mL] |
| --- | --- |
| CO/N=C(\C(=O)N[C@@H]1C(=O)N2C(C(=O)O)=C(Sc3ncc(C(F)(F)F)s3)CC[C@H]12)c1csc(N)n1 | 0.125 (≈ 0.228 µM) |

Tested on: Anaerococcus prevotii
Assay: Antibacterial activity against anaerobic Peptococcus prevoti 1281
Format: functional
Settings: not given
How it was run: as §1

| Structure (SMILES) | MIC [µg/mL] |
| --- | --- |
| CO/N=C(\C(=O)N[C@@H]1C(=O)N2C(C(=O)O)=C(Sc3ncc(C(F)(F)F)s3)CC[C@H]12)c1csc(N)n1 | 0.5 (≈ 0.911 µM) |

Tested on: Cutibacterium acnes
Assay: Antibacterial activity against anaerobic Propionibacterium acnes 79
Format: functional
Settings: not given
How it was run: as §1

| Structure (SMILES) | MIC [µg/mL] |
| --- | --- |
| CO/N=C(\C(=O)N[C@@H]1C(=O)N2C(C(=O)O)=C(Sc3ncc(C(F)(F)F)s3)CC[C@H]12)c1csc(N)n1 | 0.008 (≈ 0.0146 µM) |

Tested on: Staphylococcus epidermidis
Assay: Antibacterial activity against aerobic Staphylococcus epidermidis 222
Format: functional
Settings: not given
How it was run: as §2

| Structure (SMILES) | MIC [µg/mL] |
| --- | --- |
| CO/N=C(\C(=O)N[C@@H]1C(=O)N2C(C(=O)O)=C(Sc3ncc(C(F)(F)F)s3)CC[C@H]12)c1csc(N)n1 | 1 (≈ 1.82 µM) |

Tested on: Streptococcus pneumoniae
Assay: Antibacterial activity against aerobic Streptococcus pneumoniae PARK
Format: functional
Settings: not given
How it was run: as §2

| Structure (SMILES) | MIC [µg/mL] |
| --- | --- |
| CO/N=C(\C(=O)N[C@@H]1C(=O)N2C(C(=O)O)=C(Sc3ncc(C(F)(F)F)s3)CC[C@H]12)c1csc(N)n1 | 0.008 (≈ 0.0146 µM) |

Tested on: Staphylococcus aureus
Assay: Antibacterial activity against aerobic Staphylococcus aureus X1.1 strain
Format: functional
Settings: not given
How it was run: as §2

| Structure (SMILES) | MIC [µg/mL] |
| --- | --- |
| CO/N=C(\C(=O)N[C@@H]1C(=O)N2C(C(=O)O)=C(Sc3ncc(C(F)(F)F)s3)CC[C@H]12)c1csc(N)n1 | 0.25 (≈ 0.456 µM) |
